Legend:
[1] = test system: Vero; assay: Cytotoxicity against African green monkey Vero cells assessed as reduction in cell viability after 48 hrs by MTT assay; format: cell-based; details: Chlorocebus sabaeus
Procedure, shortened: (§1)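 Vero or HepG2 cells in RPMI1640 with 10% FBS at 37 °C, 5% CO2, seeded at 4×10^5 cells/mL. Threefold dilutions at 64–0.26 µg/mL final for 48 h. Cells then washed with HBSS, MTT added for 4 h, absorbance read at 492 nm. IC50 taken relative to untreated control.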

[2] = test system: HepG2; assay: Cytotoxicity against human HepG2 cells assessed as reduction in cell viability after 48 hrs by MTT assay; format: cell-based; details: HepG2, 48 h; procedure, shortened: as §1
[3] = Inhibition of Mycobacterium tuberculosis DprE1 expressed in Escherichia coli BL21(DE3) by fluorescence based assay
Procedure, shortened: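 Buffer: 50 mM Hepes pH 7.5, 100 mM NaCl, 1.5% DMSO, 100 µM Tween-20, 2 µM FAD, 50 µM resazurin. DprE1 (1 µM) with 1 mM FPR at 30 °C across inhibitor concentrations. Resorufin formation followed by fluorescence (ex 530/em 595 nm).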

[4] = Acute toxicity in BALB/C mouse assessed as mouse survival at 2 g/kg, po administered as single dose measured during 7 days observation period; format: organism-based; details: in vivo, 2000 mg/kg, 168 h
Procedure, shortened: (§2)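 Female Balb/c mice (18–21 g), ten animals, given one oral dose of 2 g/kg. Survivors counted after 7 days of observation.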

[5] = Acute toxicity in po dosed BALB/C mouse assessed as mortality administered as single dose measured during 7 days observation period; format: organism-based; details: in vivo; procedure, shortened: as §2
[6] = Cmax in BALB/C mouse at 25 mg/kg, po by LC/TSQ quantum access mass spectrometry; format: ADME, organism-based; design: dose 25 mg/kg, route oral; details: in vivo
Procedure, shortened: (§3)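 Male Balb/c mice (22–23 g), three per route. Single dose of 25 mg/kg p.o. (2.5 mg/mL in 0.5% carboxymethyl cellulose + 0.5% Tween 80) or 10 mg/kg i.v. (2.0 mg/mL in 20% HP-β-CD with 4 mol/L HCl). Blood sampled 5, 15, 30 min, 1, 2, 4, 7, 24 h. Plasma extracted with acetonitrile plus terfenadine internal standard, then LC-MS/MS on a C18 column. F = (AUCpo×dose_iv)/(AUCiv×dose_po).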

[7] = Tmax in BALB/C mouse at 25 mg/kg, po by LC/TSQ quantum access mass spectrometry; format: ADME, organism-based; details: in vivo; procedure, shortened: as §3
[8] = MRT (0 to infinity) in BALB/C mouse at 25 mg/kg, po by LC/TSQ quantum access mass spectrometry; format: ADME, organism-based; details: in vivo; procedure, shortened: as §3
[9] = test system: Mycobacterium tuberculosis; assay: Antimicrobial activity against Mycobacterium tuberculosis H37Rv infected in BALB/C mouse assessed as bacterial burden in mouse lung at 100 mg/kg, po administered via gavage treated 5 times per week for 3 weeks starting from day 10 post infection (reference value: 7.102 +/- 0.152 log10CFU); format: functional

O=c1cc(N2CCN(CC3CCCCC3)CC2)sc2c([N+](=O)[O-])cc(C(F)(F)F)cc12
IC50 [1]: > 64 µg/mL | IC50 [2]: > 64 µg/mL | IC50 [3]: 4.53 µM | Activity [4]: Non-Toxic | LD50 at 168 h [5]: > 2000 mg/kg | Cmax [6]: 588 ng/mL | Tmax [7]: 0.5 h | MRT inf [8]: 6.59 h | Activity [9]: 1.678 log10CFU
